From the RNAGym collection of RNA variant scans (doi:10.1126/science.aae0568)
This sample holds only a part of the variants without activity.

B1: tRNA (parent)
chain: GUUCCGUUGGCGUAAUGGUAACGCGUCUCCCUCCUAAGGAGAAGACUGCGGGUUCGAGUCCCGUACGGAACG

Variants of: B1
Assay: yeast fitness relative to wild type (ratio to wild type); higher = fitter; tRNA-Arg(CCU), competitive growth, 37 C, YPD
In short: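 Gene amplicons from the start population and from each of six end populations were read by 100-nucleotide paired-end sequencing. Those end populations came from pooled Saccharomyces cerevisiae strains carrying tRNA-Arg(CCU) gene variants at the native locus, competed in YPD at 37°C for 24 hours. Fitness relative to wild type was worked out from changes in genotype frequencies. Genotypes needed ≥ 100 starting reads, and estimates < 0.5 were set to 0.5.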

Row | Variant | yeast fitness
1 | C27U C29U C49G A69G | ≤ 0.5
2 | C27G C30G C33G A37C G52C | ≤ 0.5
3 | C27G A43C C62U | 0.599
4 | C27G C31A C46A G56C | ≤ 0.5
5 | C27A U47C | 0.975
6 | C27G C33U G44C C49U | ≤ 0.5
7 | C27G C46G U53G G58C G68A | ≤ 0.5
8 | C27G G51A G63C | ≤ 0.5
9 | C27U A43G G52C C62U G63A | ≤ 0.5
10 | C27G C34G U54A A70U | ≤ 0.5
11 | C27G C46U G50A C66U | ≤ 0.5
12 | C27A U47A G56C | 0.694
13 | C27G A45U G67A | ≤ 0.5
14 | C27G A57U U59C | 0.508
15 | C27U C29G C61U | 0.675
16 | C27U A43C U59A C62U | 0.517
17 | C27U A36U | 0.638
18 | C27U A36C | 0.541
19 | C27G A36G C61A A65U | ≤ 0.5
20 | C27G C31U C49G G58C | ≤ 0.5
21 | C27U C29A G38C A57G A65C C66A | ≤ 0.5
22 | C27G C30A U47C | 0.535
23 | C27G A36G G63C C66U | ≤ 0.5
24 | C27G C29A A43U | ≤ 0.5

Row | Variant | yeast fitness
25 | C27U A42U | 1.09
26 | C27U A42C | 0.997
27 | C27G C49A A57U | ≤ 0.5
28 | C27A U47A G56C A69C | 0.894
29 | C27G U32G A36C C46G A70U | ≤ 0.5
30 | C27G C31U A65U A70U | ≤ 0.5
31 | C27G G39A C66U G68C | 0.575
32 | C27G A40U A57U C66A | ≤ 0.5
33 | C27G A42U G52A | ≤ 0.5
34 | C27G A43C | 0.611
35 | C27G A36U A45U A69C | 0.577
36 | C27G G48C G56C | ≤ 0.5
37 | C27G G52A C60G A69U A70C | 0.514
38 | C27G C30U G39C A40U G44C U47A G48A U53C C60A | ≤ 0.5
39 | C27G A43U A57G | ≤ 0.5
40 | C27G U28A C30G C31U A40G G67A | ≤ 0.5
41 | C27G C29A G52C | ≤ 0.5
42 | C27G C55A A70U | ≤ 0.5
43 | C27G U28C C61U | ≤ 0.5
44 | C27G C66U | 0.621
45 | C27G C66G | 0.579
46 | C27G C66A | ≤ 0.5
47 | C27G G50A C55G C62G G67U | ≤ 0.5
48 | C27U A40C G58A A70C | 0.511

Row | Variant | yeast fitness
49 | C27G C34G | ≤ 0.5
50 | C27G A37C G52C | ≤ 0.5
51 | C27G G68A | 0.607
52 | C27G C55A C66U | 0.545
53 | C27U A36C G39C G48C G63U | 0.547
54 | C27G G38C C55U | ≤ 0.5
55 | C27G A43U C55G | ≤ 0.5
56 | C27G G39A G67A | 0.59
57 | C27G A37G G38A | ≤ 0.5
58 | C27G C29A C33A A43C | 0.574
59 | C27G G48A G51A | 0.527
60 | C27G C49A G58C | ≤ 0.5
61 | C27G A65U G68U | 0.583
62 | C27G G48C A69G | ≤ 0.5
63 | C27U A43C C60A | ≤ 0.5
64 | C27G U28A A65U A70U | 0.558
65 | C27G A42C A70U | ≤ 0.5
66 | C27U A37G | 0.899
67 | C27U A37C | 0.664
68 | C27U A37U | 0.626
69 | C27G U28C A45C G48A C55A | 0.601
70 | C27G C55U G67C | ≤ 0.5
71 | C27G A45U A70C | 0.614
72 | C27U A42U C62U | 0.559

Row | Variant | yeast fitness
73 | C27G U32C A57G | 0.578
74 | C27U A37C A40U A43U | 0.541
75 | C27G C34A C46G C55A | ≤ 0.5
76 | C27G C29U | 0.578
77 | C27G U32C A42C G48C C55G C60U G68C | ≤ 0.5
78 | C27G A40U C55U | ≤ 0.5
79 | C27A U28A A70U | ≤ 0.5
80 | C27G C33G | 0.524
81 | C27G C33A | 0.593
82 | C27G A69G | 0.652
83 | C27G A69C | 0.654
84 | C27A U54A A65U C66U | ≤ 0.5
85 | C27G A45G | 0.722
86 | C27G C49U C60A | ≤ 0.5
87 | C27U C29G C55U A65G C66A | ≤ 0.5
88 | C27U A36C G56C G68A A70U | ≤ 0.5
89 | C27G C46U A69C | 0.735
90 | C27G G39A C46U G67A | 0.581
91 | C27G U32G | ≤ 0.5
92 | C27G U32C | 0.935
93 | C27G U32A | 0.539
94 | C27G G48C | 0.632
95 | C27G G48A | 0.565
96 | C27A U47G A69C | ≤ 0.5

Row | Variant | yeast fitness
97 | C27A U59A | 0.876
98 | C27U C29G C46A | 0.539
99 | C27U A40G C55U G56A U64G A69U | ≤ 0.5
100 | C27G A57C U59A C62G G68A | 0.532
101 | C27G C33G G39A C46U C60G | ≤ 0.5
102 | C27G G56A | 0.614
103 | C27G A42C A65C | ≤ 0.5
104 | C27G A37G A57C G68C A69C | ≤ 0.5
105 | C27G C46A C49G | 0.704
106 | C27G C33U A40G C49U A69C | 0.703
107 | C27G A37U C49G U64C A69C | ≤ 0.5
108 | C27G C31U C46G G51C | ≤ 0.5
109 | C27G G44C A45G A65G | ≤ 0.5
110 | C27G A37U A43G | ≤ 0.5
111 | C27G C33U A69C | 0.544
112 | C27G A37G G63C U64C | ≤ 0.5
113 | C27G G50A | 0.654
114 | C27G C30U G38C G58A | 0.679
115 | C27G U28A C30G C31U G67A | 0.519
116 | C27A U32G C62U A70C | 0.547
117 | C27G C33G G41A A65C | ≤ 0.5
118 | C27G G67A | 0.637
119 | C27G G67C | 0.677
120 | C27G G63A C66G | ≤ 0.5

Row | Variant | yeast fitness
121 | C27G C61A | 0.582
122 | C27G C61G | 0.554
123 | C27A U53A G58C A70C | 0.57
124 | C27G C46U G50A | 0.599
125 | C27U A43C U59A | 0.645
126 | C27G C29A C55G | ≤ 0.5
127 | C27G U32C U54C C62U | ≤ 0.5
128 | C27U A70C | 1.03
129 | C27U A70U | 0.988
130 | C27U A70G | 0.988
131 | C27G C31G U54G A70C | ≤ 0.5
132 | C27G A57C C62U | 0.511
133 | C27G C46U U54C | 0.738
134 | C27G A40U A70C | ≤ 0.5
135 | C27A U28C | 0.775
136 | C27U A36C G68C | 0.602
137 | C27U C29G A57C C61A | ≤ 0.5
138 | C27G G39C G52A | ≤ 0.5
139 | C27U A36C C61U | ≤ 0.5
140 | C27G G39A C46U C66U | ≤ 0.5
141 | C27G A37C A40G C46U | 0.578
142 | C27U A37C A40U A43U A65U | ≤ 0.5
143 | C27U A43C A69U | 0.882
144 | C27G C34A C60A | 0.551

Row | Variant | yeast fitness
145 | C27G C33A G48A G51C | ≤ 0.5
146 | C27G C33U A45U | 0.568
147 | C27G A65G C66G | ≤ 0.5
148 | C27G C46U C60U | 0.626
149 | C27G A43C C46U G58A | 1.02
150 | C27G C31A A70C | 0.539
151 | C27A U53G | 0.651
152 | C27G G52C | 0.549
153 | C27U A36U G38C A43C C66U | ≤ 0.5
154 | C27G G38A | 0.745
155 | C27G A40G G51A | 0.541
156 | C27G C31G A69U | ≤ 0.5
157 | C27U C29A C55G A65G | ≤ 0.5
158 | C27G G39C A69U | 0.566
159 | C27G A37G G39A C61G | 0.821
160 | C27G A36U G39C A69C | 0.548
161 | C27G C31U U53C | 0.573
162 | C27G C49G | 0.621
163 | C27G C49U | 0.614
164 | C27G A43G C49U | 0.59
165 | C27G C33A A65U | ≤ 0.5
166 | C27U C29U C49G | ≤ 0.5
167 | C27U C29U C49U | 0.71
